{"data": "Results from different studies", "cell line": "BT-549", "effect on": "cell growth or viability", "note": "Protocols differ between the studies behind these lines."}
{"SMILES": "C#C[C@@]1(O)[C@@H](CO)O[C@@H](n2cc(Br)c3c(N)ncnc32)[C@@H]1O", "test": "SRB", "quantity": "GI50", "value": "0.147 µM"}
{"SMILES": "Cl.Oc1cccc2c1[nH]c1c(C3=CC4(O)CC/C=C\\CCCCN5CCC3C3(CC6/C=C\\CCCCN6C43)C5)nccc12 (single isomer, unassigned; (+))", "test": "neutral red", "conditions": "48 h", "quantity": "IC50", "value": "1.05 mg/L"}
{"SMILES": "O=C1Nc2ccccc2C1=NNc1nnc2n1N=C(c1ccccc1)CS2", "test": "SRB", "conditions": "10 µM", "quantity": "inhibition", "value": "28%"}
{"SMILES": "COc1cccc(Oc2ccccc2NC(=O)CNC(=O)c2cccc3ccccc23)c1", "test": "SRB", "conditions": "48 h", "quantity": "GI50", "value": "0.295 µM"}
{"SMILES": "CC(=O)O[C@@]12CO[C@@H]1C[C@H](O)[C@@]1(C)C(=O)[C@H](O)C3=C(C)[C@@H](OC(=O)[C@H](O)[C@@H](NC(=O)OC(C)(C)C)c4ccccc4)C[C@@](O)([C@@H](OC(=O)c4ccccc4)[C@H]21)C3(C)C", "test": "ATP luminescence", "conditions": "72 h", "quantity": "IC50", "value": "0.001 µM"}
{"SMILES": "COc1cccc2c1C(=O)c1c(O)c3c(c(O)c1C2=O)C[C@@](O)(C(=O)CO)C[C@@H]3O[C@H]1C[C@H](N)[C@H](O)[C@H](C)O1", "test": "neutral red", "conditions": "48 h", "quantity": "IC50", "value": "1.05 mg/L"}
{"SMILES": "COc1ccc(C(=O)/C=C/c2cccc3ccccc23)cc1S(N)(=O)=O", "test": "SRB", "conditions": "48 h", "quantity": "GI50", "value": "1.8 µM"}
{"SMILES": "COc1ccc(-c2ccc(-c3ccc(C(=N)N)nc3)s2)cc1", "test": "SRB", "quantity": "GI50", "value": "1.7 µM"}
{"SMILES": "CC(=O)O[C@H]1C(=O)[C@@]2(C)[C@H]([C@H](OC(=O)c3ccccc3)[C@]3(O)C[C@H](OC(=O)[C@H](O)[C@@H](NC(=O)c4ccccc4)c4ccccc4)C(C)=C1C3(C)C)[C@]1(OC(C)=O)CO[C@@H]1C[C@@H]2O", "test": "ATP luminescence", "conditions": "72 h", "quantity": "IC50", "value": "0.0031 µM"}
{"SMILES": "COc1ccc(C(=O)/C=C/c2cccc(Cl)c2Cl)cc1S(N)(=O)=O", "test": "SRB", "conditions": "48 h", "quantity": "GI50", "value": "4.7 µM"}
{"SMILES": "COc1cc(-c2ccc(-c3ccc(C(=N)N)nc3)s2)cc(OC)c1OC", "test": "SRB", "quantity": "GI50", "value": "1.67 µM"}
